These results are taken from ChEMBL document CHEMBL1135862, “Bioactive 4-substituted-6-methyl-2-pyrones with promising cytotoxicity against A2780 and K562 cell lines” (Bioorg Med Chem Lett, 2002).

For experiment [1], the system named is Escherichia coli. Briefly: Antimicrobial activity against Escherichia coli after 96h incubation. Type of experiment: functional. In outline: (§1)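 Agar diffusion on cellulose disks loaded with 200 µg compound each. Bacteria read after 96 h, yeasts after 48 h. Activity is recorded as the radius in mm, or percent, of the inhibition zone. Squalestatin S1 (200 µg/disk) served as control in the yeast assay.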

Experiment [2] concerns K562. Briefly: Inhibitory concentration in vitro for cytotoxic activity against K 562 human chronic myelogenous leukemia cells. The class given is functional, cell-based. In outline: (§2)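 MTT assay in 96-well plates, seeding 400–1000 cells/well. Cells recover 24 h, then drug in medium is added, three wells per dose. Incubate 5 days at 37 °C in 5% CO₂. Add MTT (3 mg/mL) for 3 h, dissolve formazan in DMSO, read at 540 nm minus 620 nm. Percent growth inhibition per dose comes from duplicate experiments, reported as mean and SD; IC50 is derived from these.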

Experiment [3] concerns Schizosaccharomyces pombe. In words: (§3) Antimicrobial activity against Schizosaccharomyces pombe after 48 hr incubation. The class given is functional. In outline: as §1
Experiment [4] deals with Saccharomyces cerevisiae. In words: Compound was evaluated for anti fungal activity against Saccharomyces cerevisiae after 48 hr incubation. Type of experiment: functional. In outline:
as §1

For experiment [5], the system named is Bacillus subtilis. Briefly: Antimicrobial activity against Bacillus subtilis after 96 hr incubation. The class given is functional. Further details: concentration or dose not given beside the values. In outline: as §1
In experiment [6] the test system is Staphylococcus aureus. Briefly: The compound was evaluated for anti microbial activity against Staphylococcus aureus after 96 hr incubation. Type of experiment: functional. The arrangement: concentration or dose not given beside the values. In outline:
as §1

Experiment [7] relates to Candida albicans. In words: Anti fungal activity against Candida albicans after 48 hr incubation. The arrangement: concentration or dose not given beside the values. Type of experiment: functional. In outline:
as §1

Experiment [8] deals with Bacillus subtilis. In words: Antimicrobial activity against Bacillus subtilis after 96h incubation. Type of experiment: functional. In outline:
as §1

The subject of experiment [9] is Staphylococcus aureus. Briefly: Antimicrobial activity against Staphylococcus aureus after 96h incubation. Type of experiment: functional. In outline: as §1
Experiment [10] has as its system Saccharomyces cerevisiae. In words: Antimicrobial activity against Saccharomyces cerevisiae after 48 hr incubation. Type of experiment: functional. In outline:
as §1

Experiment [11] has as its system Candida albicans. Briefly: Antimicrobial activity against Candida albicans after 48 hr incubation. Type of experiment: functional. In outline: as §1
The subject of experiment [12] is Escherichia coli. In words: Antimicrobial activity against the Escherichia coli after 96 hr incubation. Type of experiment: functional. Further details: concentration or dose not given beside the values. In outline:
as §1

For experiment [13], the system named is A2780. Briefly: Inhibitory concentration in vitro for cytotoxic activity against A 2780 human ovarian carcinoma cells. Type of experiment: functional, cell-based. In outline:
as §2

Experiment [14] deals with Schizosaccharomyces pombe. The description is as §3. Type of experiment: functional. The arrangement: concentration or dose not given beside the values. In outline: as §1
Experiment [15] concerns Schizosaccharomyces pombe. In words: The compound was evaluated for antimicrobial activity against Schizosaccharomyces pombe after 48 hr incubation. Type of experiment: functional. In outline:
as §1

SMILES strings stand for the structures.

As usually defined, the IC50 is the concentration needed to halve the response being measured. With `C#Cc1cc(C)oc(=O)c1`, the Inhibition in experiment [1] is 16 mm; in experiment [3], 40 mm; in experiment [4] it was 45.4%; in [5], 19.3%; in experiment [6], 34.1%; in experiment [7], 40.9%. Moreover, the Inhibition in experiment [8] is given as 17 mm; in experiment [9] it was 30 mm; in experiment [10] it was 40 mm; in [11], 36 mm; in [12], 18.2%; in experiment [14], 45.5%. Moreover, the IC50 in experiment [2] stood at 2 µM; in [13] it was 3.1 µM.

In the case of `CCc1cc(C)oc(=O)c1`, the Inhibition in experiment [1] is reported as 21 mm; in experiment [15] it was 0 radii mm-1; in experiment [8], 0 mm; in [9], 0 mm; in [10] it was 0 mm; in experiment [11] it was 0 mm. In experiment [12], this molecule showed an Inhibition of 23.8%. Further, the IC50 in [2] and in experiment [13] was > 50 µM in each case.

Turning to `CCCCCC#Cc1cc(C)oc(=O)c1`, the Inhibition in [1] is on record as 19 mm; in [3] it was 50 mm; in experiment [5], 21.6%; in [6], 23.9%; in [7], 25%; in experiment [8] it was 19 mm. In addition, the Inhibition in experiment [9] is on record as 21 mm; in [10], 0 mm; in experiment [11], 22 mm; in experiment [12], 21.6%; in experiment [14], 56.8%. Besides, the figures for the half-maximal inhibitory concentration (IC50) in experiment [2] and in experiment [13] were 11.1 µM and 2.9 µM, respectively.

`CCCCCCCCc1cc(C)oc(=O)c1`: the Inhibition was found to be 22 mm in [1]; 30 mm in experiment [3]; 21.6% in experiment [5]; 20.5% in experiment [6]; 22.7% in [7]; 19 mm in experiment [8]. In addition, the Inhibition in experiment [9] is given as 18 mm; in experiment [10] it was 0 mm; in experiment [11], 20 mm; in experiment [12], 25%; in experiment [14] it was 34.1%.

As for `Cc1cc(C#CCOC2CCCCO2)cc(=O)o1` (stereo not drawn), the Inhibition came out at 17 mm in [1]; 18 mm in [3]; 22.7% in experiment [5]; 34.1% in experiment [6]; 14.8% in experiment [7]; 20 mm in experiment [8]. For the same molecule, the Inhibition in experiment [9] came out at 30 mm; in experiment [10], 0 mm; in experiment [11], 13 mm; in experiment [12] it was 19.3%; in experiment [14], 20.5%. Further, the IC50 in experiment [2] came out at 4 µM; in experiment [13], 2.1 µM.

Regarding `CCCCCCc1cc(C)oc(=O)c1`, the Inhibition is recorded as 25 mm in experiment [1]; 26 mm in experiment [3]; 23.9% in [5]; 12.5% in experiment [7]; 21 mm in experiment [8]; 0 mm in experiment [9]. In addition, the Inhibition in [10] is given as 0 mm; in experiment [11], 11 mm; in experiment [12], 28.4%; in [14], 29.5%. Further, the IC50 in experiment [2] and in [13] was > 50 µM throughout.

With `CCC/C=C/c1cc(C)oc(=O)c1`, the Inhibition in [1] is given as 19 mm; in experiment [3], 28 mm; in [5], 18.2%; in [6] it was 22.7%; in experiment [7] it was 18.2%; in experiment [8], 16 mm. Besides, the Inhibition in experiment [9] worked out at 20 mm; in experiment [10], 0 mm; in experiment [11], 16 mm; in experiment [12] it was 21.6%; in experiment [14] it was 31.8%.

As to `CCCCC#Cc1cc(C)oc(=O)c1`, the Inhibition was 20 mm in experiment [1]; 45 mm in [3]; 19.3% in [5]; 22.7% in experiment [7]; 17 mm in experiment [8]; 0 mm in experiment [9]. Further, the Inhibition in experiment [10] amounted to 0 mm; in experiment [11], 20 mm; in [12], 22.7%; in experiment [14], 51.1%. Moreover, the results for the IC50 in experiment [2] and in experiment [13] were 15.5 µM and 7 µM, respectively.

On to `CCCC#Cc1cc(C)oc(=O)c1`, for which the Inhibition was determined as 22 mm in experiment [1]; 29 mm in experiment [3]; 20.5% in [5]; 23.9% in experiment [6]; 12.5% in [7]; 18 mm in [8]. For the same molecule, the Inhibition in [9] is on record as 21 mm; in experiment [10], 0 mm; in experiment [11], 11 mm; in [12], 25%; in experiment [14], 32.9%. Moreover, the IC50 in experiment [2] was 17.8 µM; in [13], 4.8 µM.

With `CCCCCCCc1cc(C)oc(=O)c1`, the Inhibition in experiment [1] is 17 mm; in experiment [3], 30 mm; in experiment [4] it was 5.7%; in experiment [5], 18.2%; in experiment [6] it was 15.9%; in experiment [15] it was 34.1%. Also, the Inhibition is on record as 18.2% in [7]; 16 mm in experiment [8]; 14 mm in experiment [9]; 5 mm in experiment [10]; 16 mm in experiment [11]; 19.3% in [12]. In addition, the half-maximal inhibitory concentration (IC50) in experiment [2] is 28.7 µM; in [13], 41.8 µM.

With `CCCCC/C=C/c1cc(C)oc(=O)c1`, the Inhibition in experiment [1] worked out at 18 mm; in [3], 34 mm; in experiment [5], 20.5%; in experiment [6] it was 19.3%; in experiment [7], 23.9%; in experiment [8] it was 18 mm. Besides, the Inhibition is recorded as 17 mm in experiment [9]; 0 mm in experiment [10]; 21 mm in experiment [11]; 20.5% in [12]; 38.6% in experiment [14]. For the same molecule, the concentration for half-maximal inhibition (IC50) in experiment [2] and in experiment [13] was > 50 µM throughout.

Regarding `CCCCCC/C=C/c1cc(C)oc(=O)c1`, the Inhibition in experiment [1] is 20 mm; in [3], 29 mm; in experiment [5], 20.5%; in experiment [6], 20.5%; in [7], 22.7%; in [8], 18 mm. Further, the Inhibition worked out at 18 mm in experiment [9]; 0 mm in experiment [10]; 20 mm in experiment [11]; 22.7% in [12]; 32.9% in [14]. Moreover, the IC50 in experiment [2] and in experiment [13] was > 50 µM in each case.
